pIC50, pKd: −log10 of the molar value.
Key:
[1] = biological target: GABA-A receptor; anion channel; experiment: Apparent affinity by displacement of pre-incubated [35S]-TBPS from rat cortical homogenates (control)
Outline: (§1)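 Cortical homogenate (twice-washed, 1:15) pretreated 1 h on ice with acylator (60 nM or 600–2400 nM) plus 200 mM NaCl. It was then washed five times by centrifugation in pH 7.4 phosphate/100 mM NaCl and resuspended chloride-free. Saturation binding used 2–5 nM [35S]TBPS with 0–160 nM unlabeled TBPS, 200 mM NaCl, 2 h at 25 °C. Nonspecific binding was defined by 20 µM picrotoxinin. Kd and Bmax came from Scatchard plots, mean of 3–5 experiments.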

[2] = biological target: GABA-A receptor; anion channel; experiment: Inhibition of [35S]-TBPS binding to rat cortical membranes after 60 minute pre-incubation with radioligand; assay type: cell membranes, Membrane
Outline: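 Washed cortical homogenate was incubated with 5 nM [35S]TBPS for 60 min before acylator was added, in pH 7.4 potassium phosphate with 200 mM NaCl at 25 °C. Bound radioligand was collected by GF/B filtration and counted by scintillation. Nonspecific binding was defined by 20 µM picrotoxinin. Inhibition was expressed as percent of control binding without acylator; N ≥ 1.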

[3] = biological target: GABA-A receptor; anion channel; experiment: Apparent affinity by displacement of preincubated [35S]TBPS from rat cortical homogenates at 2400 nM; outline: as §1
[4] = biological target: T1, GABA-A receptor; anion channel (Rattus norvegicus) (UniProt O09028+P15431+P18506+P18508+P19969+P20236+P23574+P23576+P28471+P28473+P30191+P62813+P63079+P63138+Q91ZM7+Q9ES14); experiment: Displacement of [35S]TBPS binding to rat cortical homogenates at 2400 nM; outline: as §1
[5] = biological target: GABA-A receptor; anion channel; experiment: Inhibition of [35S]TBPS binding to rat cortical membranes; assay type: cell membranes, Membrane
Outline: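 Coincubation: 5 nM [35S]TBPS and acylator (5–1000 nM or 50–10000 nM, depending on ligand) were added simultaneously to washed cortical homogenate. Incubation was in pH 7.4 potassium phosphate with 200 mM NaCl, 2 h at 25 °C. Binding was read by filtration and scintillation, with nonspecific binding defined by 20 µM picrotoxinin. Inhibition was taken as percent of control; N ≥ 3.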

[6] = biological target: T1, GABA-A receptor; anion channel (Rattus norvegicus); experiment: Displacement of [35S]TBPS binding to rat cortical homogenates (control); outline: as §1
[7] = biological target: GABA-A receptor; anion channel; experiment: Apparent affinity by displacement of preincubated [35S]-TBPS from rat cortical homogenates at 1500 nM; outline: as §1
[8] = biological target: GABA-A receptor; anion channel; experiment: Apparent affinity by displacement of preincubated [35S]TBPS from rat cortical homogenates at 1200 nM; outline: as §1
[9] = biological target: T1, GABA-A receptor; anion channel (Rattus norvegicus); experiment: Displacement of [35S]TBPS binding to rat cortical homogenates at 600 nM; outline: as §1
[10] = biological target: GABA-A receptor; anion channel; experiment: Apparent affinity by displacement of pre-incubated [35S]-TBPS from rat cortical homogenates at 600 nM; outline: as §1
[11] = biological target: T1, GABA-A receptor; anion channel (Rattus norvegicus); experiment: Displacement of [35S]TBPS binding to rat cortical homogenates at 1200 nM; outline: as §1
[12] = biological target: T1, GABA-A receptor; anion channel (Rattus norvegicus); experiment: Displacement of [35S]TBPS binding to rat cortical homogenates at 1500 nM; outline: as §1
[13] = biological target: Gamma-aminobutyric acid receptor subunit gamma-1 (Rattus norvegicus) (UniProt P23574); experiment: Displacement of [35S]TBPS binding to rat cortical homogenates at 60 nM; outline: as §1
[14] = biological target: Gamma-aminobutyric acid receptor subunit gamma-1 (Rattus norvegicus, UniProt P23574); experiment: Apparent affinity by displacement of preincubated [35S]TBPS from rat cortical homogenates at 60 nM; outline: as §1
Gamma-aminobutyric acid receptor subunit gamma-1, sequence (P23574 whole entry): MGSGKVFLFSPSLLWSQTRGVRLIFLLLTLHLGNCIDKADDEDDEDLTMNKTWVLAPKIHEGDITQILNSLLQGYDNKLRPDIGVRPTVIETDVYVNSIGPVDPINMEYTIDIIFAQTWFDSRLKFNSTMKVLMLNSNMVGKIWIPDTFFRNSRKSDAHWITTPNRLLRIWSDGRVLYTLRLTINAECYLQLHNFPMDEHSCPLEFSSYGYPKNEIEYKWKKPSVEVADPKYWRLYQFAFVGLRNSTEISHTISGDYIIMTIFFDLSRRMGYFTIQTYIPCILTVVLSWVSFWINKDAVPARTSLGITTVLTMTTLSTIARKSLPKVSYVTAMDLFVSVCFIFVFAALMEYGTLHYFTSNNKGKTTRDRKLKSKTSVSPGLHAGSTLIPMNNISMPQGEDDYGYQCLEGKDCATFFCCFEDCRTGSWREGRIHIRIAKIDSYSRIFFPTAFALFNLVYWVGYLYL

Gamma-aminobutyric acid receptor subunit gamma-1 (Rattus norvegicus), sequence (P23574 whole entry): as above

Structure (SMILES) | pKd [1] | pIC50 [2] | pKd [3] | Bmax [4] | pIC50 [5] | Bmax [6] | pKd [7] | pKd [8] | Bmax [9] | pKd [10] | Bmax [11] | Bmax [12] | Bmax [13] | pKd [14]
CC(C)(C)C12COC(c3cccc(N=C=S)c3)(OC1)OC2 | 7.45 | 5.27 | 7.13 | 1010 fM assay-1 | 6.24 | 1080 fM assay-1 | 7.25 | 7.29 | 925 fM assay-1 | 7.35 | 889 fM assay-1 | 928 fM assay-1 |  | 
CC(C)(C)C12COC(c3ccccc3N=C=S)(OC1)OC2 | 7.33 | 5.12 | 7.24 | 1030 fM assay-1 | 6.22 | 963 fM assay-1 | 7.25 | 7.29 | 915 fM assay-1 | 7.24 | 817 fM assay-1 | 869 fM assay-1 |  | 
CC(C)(C)C12COC(c3ccc(N=C=S)cc3)(OC1)OC2 | 7.33 | 7.05 |  |  | 7.21 | 955 fM assay-1 |  |  |  |  |  |  | 644 fM assay-1 | 7.14
